Source: PubChem
NOD2-RIPK2 inh: blocks binding of human NOD2 to RIPK2. CHO BLA complementation NOD2-RIPK2, CCF4 ratio. 0.38% of 360,000 active. inhibition, % at 4.98 µM. AID 624267; in the data active = inhibition above about 21%;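 note: 0% = vehicle only and 100% = reference blocker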
TLR4-MyD88 BLA: TLR4-MyD88 interaction inhibition in cells | O00206+Q99836 | HeLa CL3-4 TLR4/MyD88 BLA complementation, FRET ratio | inhibition, % at 8.4 µM | 0.18% of 200,000 active | AID 861; in the data active = inhibition above about 25%;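 note: 0% = vehicle and 100% = reference inhibitor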
Target sequence (O00206 whole entry, looked up): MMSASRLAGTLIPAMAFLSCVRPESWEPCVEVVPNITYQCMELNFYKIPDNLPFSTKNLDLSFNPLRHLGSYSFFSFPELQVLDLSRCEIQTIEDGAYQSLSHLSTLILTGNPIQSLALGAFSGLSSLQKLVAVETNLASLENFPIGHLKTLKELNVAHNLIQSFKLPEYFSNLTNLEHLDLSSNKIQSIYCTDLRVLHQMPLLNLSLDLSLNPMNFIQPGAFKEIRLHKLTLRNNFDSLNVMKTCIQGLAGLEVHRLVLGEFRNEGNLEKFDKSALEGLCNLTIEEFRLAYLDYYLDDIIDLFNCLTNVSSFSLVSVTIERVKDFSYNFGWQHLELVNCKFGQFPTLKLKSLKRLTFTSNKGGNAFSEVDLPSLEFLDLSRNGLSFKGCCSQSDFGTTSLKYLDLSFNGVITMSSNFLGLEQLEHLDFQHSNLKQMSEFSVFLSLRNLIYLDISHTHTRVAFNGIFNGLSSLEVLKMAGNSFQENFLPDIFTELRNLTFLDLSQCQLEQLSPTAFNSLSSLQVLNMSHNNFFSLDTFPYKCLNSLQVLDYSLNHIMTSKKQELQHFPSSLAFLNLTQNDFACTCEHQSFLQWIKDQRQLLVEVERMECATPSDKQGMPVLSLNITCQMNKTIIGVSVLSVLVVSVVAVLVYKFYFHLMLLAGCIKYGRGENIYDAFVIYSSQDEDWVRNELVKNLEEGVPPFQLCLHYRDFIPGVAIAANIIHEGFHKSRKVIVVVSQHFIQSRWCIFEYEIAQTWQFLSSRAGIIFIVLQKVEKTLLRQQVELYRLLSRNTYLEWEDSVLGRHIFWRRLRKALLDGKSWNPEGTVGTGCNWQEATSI
Target sequence (Q99836 whole entry, looked up): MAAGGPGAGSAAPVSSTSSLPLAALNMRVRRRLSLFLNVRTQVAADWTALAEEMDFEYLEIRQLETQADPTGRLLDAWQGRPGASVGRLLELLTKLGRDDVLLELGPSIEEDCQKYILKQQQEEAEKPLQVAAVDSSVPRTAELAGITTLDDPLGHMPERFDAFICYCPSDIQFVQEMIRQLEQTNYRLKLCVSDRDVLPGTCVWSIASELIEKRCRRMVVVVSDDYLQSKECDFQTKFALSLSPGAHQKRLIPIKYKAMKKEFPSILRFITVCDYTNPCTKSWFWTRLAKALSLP
TLR9-MyD88 inh: inhibitors of human TLR9-MyD88 binding | Q9NR96+Q99836 | CHO BLA complementation TLR9-MyD88, CCF4 FRET ratio | inhibition, % at 4.98 µM | 0.21% of 340,000 active | AID 504734;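 active = inhibition above the mean over all tested compounds plus 3 SD, cut at about 21% in these data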;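 note: 0% = DMSO only wells and 100% = clavulanate BLA inhibitor control wells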
UPR CHOP act: activators of apoptotic arm of unfolded protein response (CHOP). CHO-CHOP luciferase reporter, UPR activation, luminescence; percent of tunicamycin response over DMSO baseline. activation, % at 10 µM. 0.34% of 330,000 active;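 active = at 10 µM dose, activation of 40% or more, normalized to positive control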;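 note: 100% = tunicamycin at 10 µg/mL and 0% = DMSO alone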
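assay system = CHO CHOP reporter cells | amount = 500 CHO-CHOP cells per well | buffer or medium = F12 with 10% FBS | incubation = 16-18 h cell attachment, then 6 h compound exposure, 37 °C | detection = luminescence read with Steady-Glo | read-out = percent activation relative to tunicamycin control | controls = tunicamycin high control, DMSO low control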
CHOP inh: CHOP inhibition in unfolded protein response | CHO-K1 CHOP-promoter luciferase, tunicamycin-induced, 15-18 h | inhibition, % at 10 µM | 3.8% of 220,000 active;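 active = compounds that reduced the stress-induced luciferase reporter signal by more than about 70% of percent inhibition, limit read from the data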;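 note: 0% = tunicamycin plus vehicle and 100% = wells without tunicamycin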
XBP1 UPR activ: adaptive UPR (XBP1) activation | CHO-XBP1 luciferase reporter, IRE1-XBP1 UPR activation, luminescence; percent of tunicamycin response, DMSO as zero | 0.33% of 330,000 active | activation, % at 20 µM | AID 463104;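 active = versus positive control, 20 µM dose yields 30% or more activation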;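 note: 100% = tunicamycin at 10 µg/mL and 0% = DMSO only wells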
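Material – CHO cell line with stable XBP1 luciferase reporter · Buffer or medium – F12 plus 10% FBS · Compound – single point, 20 µM final compound, 1% DMSO · Schedule – 16-18 h cell attachment at 37 °C, then 6 h compound exposure · Signal – Steady-Glo luminescence read · Benchmarks – high control tunicamycin 10 µg/mL final, low control DMSO vehicle only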
An asterisk follows results filed as active; . = not tested or not shown; ! = not active in a repeat. This excerpt belongs to a sample that is enriched for hits.

SMILES	NOD2-RIPK2 inh	TLR4-MyD88 BLA	TLR9-MyD88 inh	UPR CHOP act	CHOP inh	XBP1 UPR activ
CCOc1ccc2nc(NCCNC(=O)Nc3ccccc3)c(C#N)cc2c1	8.2	9.0	10.7	.	82.7*	.
COc1cccc(/C=N/Nc2ccc(C(=O)O)cc2)c1O	-12.7	1.8	14.1	-10.0	100.9*	-8.7
CCCC(=O)Nc1c2c(nc3ccccc13)N(c1ccccc1)CC2	3.1	9.7	-8.0	-1.0	57.3	-0.7
CCCCN(Cc1ccccc1)S(=O)(=O)c1cc(Br)cc2c1N(C(C)=O)C(C)C2 (stereo not drawn)	3.5	5.6	-3.5	0.2	84.4*	-2.1
CC(=O)c1ccc(N2CCN(c3ncc(C(F)(F)F)cc3Cl)CC2)cc1	9.3	-1.0	1.9	1.9	79.2*	-0.9
NC(=O)c1nn(-c2ccccc2)nc1NC(=O)Cn1nnc(-c2ccccc2)n1	-4.7	-11.6	-10.2	3.4	71.5*	0.4
O=C(O)c1ccc(N/N=C/c2ccc(C(F)(F)F)cc2)cc1	-5.0	0.7	0.9	-8.0	60.8	-7.4
COc1ccc(Oc2nc(SC)nc3ccccc23)cc1	-8.7	-12.9	1.3	-1.9	82.0*	-3.0
CCc1cnc(Nc2nc(C(N)c3ccccc3Cl)cs2)nc1 (stereo not drawn)	1.9	.	.	.	.	.
C=CCNC(=O)c1ccc2c(c1)S(=O)(=O)c1ccccc1C2=O	1.1	.	6.1	-2.6	.	5.2
Cc1ccc(NC(=O)c2c(C(=O)Nc3ccccc3)sc3nc(C)cc(=O)n23)cc1	-17.1	-3.2	-0.3	-0.4	39.1	2.9
COc1ccc(/C=N/NS(=O)(=O)c2ccccc2)cc1OC(=O)c1ccc(C)cc1	0.0	-4.7	2.4	-0.6	73.8*	-1.6
COc1ccc(-c2csc(N(Cc3ccccc3)C(=O)COc3ccc(Cl)cc3)n2)cc1	-5.5	-8.2	3.5	1.4	91.3*	0.7
COc1cc(/C=N/NC(=O)COc2ccccc2C)ccc1OC(=O)c1cccs1	6.8	-5.2	-7.3	16.1	-1.8	17.0
CC(/C=N/n1c(-c2ccc(Cl)cc2)n[nH]c1=S)=C\c1ccco1	5.6	8.6	-8.7	-0.3	95.5*	2.0
CCc1nc2c(OCc3cccc(Cl)c3)cccn2c1N(C)C(=O)c1ccco1	1.6	.	.	.	.	.
COc1cccc(NC(=O)c2cc3cccc(OC)c3o/c2=N\O)c1	.	.	.	7.7	.	1.2
Cc1ccc(C(=O)Nc2cccc(C(F)(F)F)c2)cc1NC(=O)c1cnnc2ccccc12	9.4	.	-2.1	1.8	89.2*	-3.7
COc1cc(CN2CCCC(CCC(=O)NCc3ccc(C)o3)C2)cc2c1OCO2 (stereo not drawn)	-1.9	6.2	0.9	4.0	86.1*	-0.1
Cc1nc(SCC(=O)NCc2ccccc2)c2oc3ccccc3c2n1	1.2	-0.8	-5.5	0.6	72.3*	0.6
CCn1nc(C(=O)O)c(=O)c2cc3c(cc21)OCO3	2.0	-14.7	1.8	-1.3	96.1*!	-4.6
Cc1ccc(C(=O)c2ccccc2C(=O)OCC(=O)NCCc2ccc(Cl)cc2Cl)cc1	-4.2	-1.5	1.9	-1.6	52.1	-1.0
O=C(c1ccc([N+](=O)[O-])o1)N1CCN(c2nc3c(F)cc(F)cc3s2)CC1	7.6	.	-11.1	21.8	.	2.8
CCOc1ccc(NC(=O)c2ccccc2NC(=O)CN2CCCCCC2)cc1	-9.9	.	-0.4	0.8	.	1.3
Clc1cc(Cl)c(OCc2nc(-c3ccccn3)no2)cc1Cl	-5.3	14.9	-2.4	1.5	95.6*	2.1
SMILES	NOD2-RIPK2 inh	TLR4-MyD88 BLA	TLR9-MyD88 inh	UPR CHOP act	CHOP inh	XBP1 UPR activ
O=C(CSc1nnc2c(n1)[nH]c1ccccc12)NCc1ccccc1F	3.7	.	-3.1	0.3	.	-1.3
CCOc1cc(C)nc(N2CCCC(C(=O)NCc3ccccc3F)C2)n1 (stereo not drawn)	-0.8	-0.5	2.7	-1.8	70.7*	2.2
N#Cc1ncc(Cc2ccccc2)nc1C#N	-10.1	.	-5.0	60.0*	.	1.7
Cc1ccc(/C=C/C(=O)c2c(C)nc3ccccn23)cc1	-1.5	-2.4	-7.8	4.7	-59.5	8.1
O=C(CS(=O)(=O)c1ccc(Cl)cc1)N1CCN(c2ccccc2)CC1	7.7	.	-3.5	.	.	.
COc1cc(OC)cc(C(=O)NCCCCc2ccccc2)c1	2.1	.	2.7	2.4	.	-1.9
O=c1c2cc(-c3ccccc3)sc2ncn1/N=C/c1ccco1	-10.1	-11.2	2.0	7.2	-19.6	8.9
CSCCC(c1nc2ccccc2[nH]1)n1c(/C=C/c2ccc(F)c(F)c2)nc2ccccc21 (stereo not drawn)	-13.9	.	.	.	.	.
CCCc1ccc(S(=O)(=O)NCCc2ccncc2)cc1	8.0	4.1	-2.2	-1.3	66.0	1.7
CCOc1ccc(C2C=C(c3ccc(C)cc3)Nc3ncnn32)cc1 (stereo not drawn)	.	12.8	.	0.5	-25.9	-1.6
COc1ccc(N2CCN(C(=O)C3CCC(Cn4c(=S)[nH]c5ccccc5c4=O)CC3)CC2)cc1 (stereo not drawn)	7.2	-4.8	-7.1	2.8	70.8*	-0.4
c1ccc(-c2csc3ncnc(NCc4ccccn4)c23)cc1	5.1	.	-5.3	-1.2	42.0	4.7
CCCC(=O)NC(c1cccs1)c1cc([N+](=O)[O-])c2cccnc2c1O (stereo not drawn)	-1.0	-2.6	-6.0	.	35.8	.
CN(C)c1ccc(/C=C2\C(=N)N3N=C(CC(=O)N4CCCCC4)SC3=NC2=O)cc1	3.8	.	13.9	-0.3	.	-1.3
Cc1ccc(C)c(N2CCN(C(=O)c3ccccc3Br)CC2)c1	9.2	-3.4	3.7	-1.2	87.4*	-1.6
Cc1nn(Cc2c(F)c(F)c(F)c(F)c2F)c(C)c1NC(=O)c1ccc(COc2ccc(Cl)cc2Cl)o1	-6.3	16.1	-4.4	4.2	70.2*	1.0
O=C1COc2ccc(S(=O)(=O)N3CCCC3)cc2N1	-3.0	.	-3.1	-0.5	.	1.3
COc1ccc(/C=N/Nc2nnc(-c3ncc[nH]3)c3ccccc23)cc1	0.7	-2.0	-1.6	7.2	-11.7	7.2
CC(C)COP(=O)(OCC(C)C)C(Nc1ccccc1)c1ccc2c(c1)OCO2 (stereo not drawn)	-5.6	-6.1	7.0	0.2	75.8*	-4.0
CCCCOCCCNC(=O)C[C@@H]1C[C@@]2(C(=O)OC)CCCCC=C2N(CCc2ccc(OC)c(OC)c2)C1=O	-0.8	.	.	.	.	.
CCCCN(CC)S(=O)(=O)c1ccc(C(=O)Nc2nnc(-c3ccccc3Cl)o2)cc1	-10.9	8.2	3.5	10.3	87.8*	-0.8
COc1ccc(C2c3[nH]c4ccccc4c3C[C@H]3C(=O)N(c4ccccc4C(=O)N4CCC[C@H]4C(=O)O)C(=O)N23)cc1 (stereo partly drawn)	-8.3	.	-5.1	0.0	.	2.2
Cc1nnc(NC(=O)c2sc3ccccc3c2Cl)s1	-15.0	-1.9	-4.8	0.9	48.9	-1.8
